# From PubChem BioAssay
# A selection: hits, their analogues and other compounds. The true share with any hit is near 1.4%.
# KLK5 inh: human KLK5 protease inhibitors, primary screen, biochemical, 1536-well | Kallikrein-5 (Homo sapiens), Q9Y337 | recombinant hK5, fluorogenic AMC substrate cleavage | inhibition, % at 5 µM | actives 0.59% (n = 210,000);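 active = inhibition of 40% or more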;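 note: 0% = enzyme controls without compound and 100% = no-enzyme blanks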
# FXIa inh 1536: human FXIa protease inhibitors, primary screen, biochemical, 1536-well | Coagulation factor XI (Homo sapiens), P03951 | purified FXIa, Boc-Glu-Ala-Arg-AMC fluorogenic substrate | inhibition, % at 5 µM | actives 0.14% (n = 220,000) | AID 798, 2007;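 active = inhibition of at least 40%; inactive = inhibition below 40%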;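 note: fluorescence of freed AMC excited at 355 nm; 0% = enzyme without compound and 100% = no enzyme blank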
# Target sequence (P03951 19-387 limits assumed): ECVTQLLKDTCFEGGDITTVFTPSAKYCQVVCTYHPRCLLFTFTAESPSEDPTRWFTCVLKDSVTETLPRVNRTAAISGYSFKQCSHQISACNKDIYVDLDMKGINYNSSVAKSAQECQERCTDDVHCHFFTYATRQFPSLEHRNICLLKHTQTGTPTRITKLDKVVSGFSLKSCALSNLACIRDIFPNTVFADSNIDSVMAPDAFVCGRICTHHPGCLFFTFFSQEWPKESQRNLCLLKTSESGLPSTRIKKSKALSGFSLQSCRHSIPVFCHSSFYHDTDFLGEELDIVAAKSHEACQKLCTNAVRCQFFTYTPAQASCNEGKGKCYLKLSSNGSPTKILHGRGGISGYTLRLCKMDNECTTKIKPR
# Target sequence (P03951 388-625 limits assumed): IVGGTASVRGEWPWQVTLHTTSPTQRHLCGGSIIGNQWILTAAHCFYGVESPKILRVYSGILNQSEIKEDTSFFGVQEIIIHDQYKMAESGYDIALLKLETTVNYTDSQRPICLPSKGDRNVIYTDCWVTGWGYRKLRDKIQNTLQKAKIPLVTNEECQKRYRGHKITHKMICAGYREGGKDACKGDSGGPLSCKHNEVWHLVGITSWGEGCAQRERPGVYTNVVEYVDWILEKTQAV
# m-calpain inh: inhibitors of pig calpain II, primary screen, biochemical, fluorogenic peptide substrate, 1536-well. inhibition, % at 16 µM. actives 0.37% (n = 220,000). purified calpain II, 30 min;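 active = inhibition above about 50%, limit read from the data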
# FXIIa inh 1536: human FXIIa protease inhibitors, primary screen, biochemical, 1536-well. Coagulation factor XII (Homo sapiens), P00748. actives 0.3% (n = 220,000). inhibition, % at 5 µM. purified FXIIa, Boc-QGR-AMC fluorogenic substrate, 2 h; in the data active = inhibition above about 40%;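 note: 0% = enzyme with no compound and 100% = blank without enzyme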
# Thrombin inh: human alpha-thrombin inhibitors, primary screen, counter-screen for coagulation protease inhibitor project, biochemical, 1536-well, fluorogenic AMC substrate; Prothrombin (Homo sapiens), P00734; Boc-VPR-AMC fluorogenic substrate cleavage; inhibition, % at 5 µM; actives 0.26% (n = 220,000); AID 1046, 2008;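 active = inhibition at or above 40%; inactive = inhibition below 40%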;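 note: 0% = enzyme with no compound and 100% = wells without enzyme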
#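 System: Human alpha-thrombin protein | Medium: pH 7.5 Tris (50 mM) with NaCl 150 mM, Tween 20 0.05% | Times: Enzyme reaction carried out at room temperature | Detection: AMC fluorescence, 355/460 nm | Evaluation: Percent inhibition scaled between no-compound controls and no-enzyme blanks | Benchmarks: Enzyme without compound as high, wells lacking enzyme as low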
# Furin inhibitor: human furin inhibitors, primary screen, biochemical, fluorescence intensity. purified furin, fluorogenic substrate cleavage. actives 0.061% (n = 220,000). inhibition, % at 20 µM or 30 µM. P09958; in the data active = inhibition above about 25%
# Numbers without * were called inactive; . = not tested or not shown.
SMILES,KLK5 inh,FXIa inh 1536,m-calpain inh,FXIIa inh 1536,Thrombin inh,Furin inhibitor
COc1ccc(C(=O)NC2CCCCCC2)cc1S(=O)(=O)Nc1ccc(Br)cc1,3,-4,14,8,-3,-18
CC1=CC(C)(C)n2c(O)c(N=N)c3c(C)ccc1c32,4,3,29,11,1,14
O=C(Nc1ccccc1)N1CCN(c2ncccn2)CC1,-11,0,-48,13,-6,-23
Cc1nn(Cc2ccc(C(=O)Nc3nccs3)cc2)c(C)c1Cl,44*,13,-15,25,104*,-16
Cc1ccc(C(C)C)c(OCc2nc(-c3nonc3N)no2)c1,54*,-1,15,22,10,-14
CC(C(=O)NCc1ccccn1)N1C(=O)c2ccccc2C1=O (stereo unspecified),34,18,7,13,104*,-14
COc1cc(NC(=O)c2n[nH]c(=O)c3ccccc23)cc(OC)c1,4,1,-34,9,1,-32
COc1ccc(C(=O)NCCN2CCCC2)cc1OC,2,-7,-7,6,-4,-24
Cc1ccccc1CS(=O)(=O)CCC(=O)NCCN1CCN(c2cccc(Cl)c2)CC1,1,6,3,16,1,-17
Cc1noc(C)c1COc1ccc(C(=O)NCc2ccccn2)cc1,41*,-7,11,11,4,-19
CCCCCCCCCSc1n[nH]c(N)n1,-8,0,-15,15,-2,-14
CCOc1ccc2[nH]c(=O)c(C(c3nnnn3C3CCCCC3)N3CCN(CC)CC3)cc2c1 (stereo unspecified),-1,-19,-198,-18,-3,-40
Cn1cnc2cc(NC(=O)c3cccs3)ccc21,1,-2,-8,4,5,-11
COc1cc(S(=O)(=O)N2CCOCC2)ccc1NC(=O)COC(=O)COc1ccccc1,-2,-1,1,5,50*,-22
Cn1c(SCC(=O)NC(C)(C)C)nnc1-c1ccc(C(C)(C)C)cc1,42*,17,12,9,18,-19
COC(=O)c1c(C)[nH]c(C(=O)/C=C/c2ccccc2F)c1C,3,7,-3,7,-1,-15
NCc1ccc(S(N)(=O)=O)cc1,2,0,-7,6,.,-6
C#CCOc1nc(Nc2cccc([N+](=O)[O-])c2)nc(OCC#C)n1,22,5,37,41*,5,-11
CCOC(=O)c1c(C)n(CC)c2ccc(OC(=O)c3ccc([N+](=O)[O-])cc3)cc12,-26,-2,0,2,-5,-21
Cc1cc(C)n2nc(SCC(=O)Nc3ccc(F)cc3)nc2n1,-17,17,17,41*,-4,-30
S=C(NCCc1ccccc1)Nc1ccc(Br)cn1,52*,40*,24,30,21,-2
COc1ccccc1CC(=O)NN1C(=O)c2ccccc2C1=O,44*,3,32,106*,6,-6
Cc1ccnc(SCC(=O)N2CCN(C(c3ccccc3)c3ccccc3)CC2)n1,0,-2,24,18,5,-15
Cc1cc(=O)oc2ccc(OCC(=O)NCc3ccco3)cc12,3,8,-33,19,-1,-17
O=C1CN(O)C=C2N=c3ccccc3=C2N1c1ccc([N+](=O)[O-])cc1,-9,-2,58*,5,-12,-8
SMILES,KLK5 inh,FXIa inh 1536,m-calpain inh,FXIIa inh 1536,Thrombin inh,Furin inhibitor
COc1cccc(C(=O)Nc2nc(SCc3ccc(Cl)cc3)n[nH]2)c1,29,8,6,34,51*,-20
Cc1ccc2nc(C)/c(=N\O)c(C)nc2c1,51*,3,0,15,3,-20
CC(=O)N(c1ccccc1)c1nc(/C=C/C(=O)O)cs1,6,2,10,13,-1,-30
COc1ccc(CC(=O)n2nc(-c3ccccc3)nc2NCc2ccco2)cc1,-19,6,-54,13,93*,-14
Cc1ccc(C(=O)NC(C)C(c2cccs2)N2CCCC2)s1 (stereo unspecified),16,37,-5,.,45*,-6
COc1ccc(-c2nnc(NC(=O)Cc3ccccc3)s2)c(OC)c1,52*,-12,0,6,0,-17
O=C(Cn1nc(-c2ccc3c(c2)OCCO3)ccc1=O)Nc1cccc(NC(=O)c2ccccn2)c1,1,4,62*,1,-4,-20
Cc1cc(N=CC2=C(O)CC(C)(C)CC2=O)no1,3,-2,-9,-1,0,46*
Cc1ccc(OCC(=O)Nc2nnn(C)n2)c(C)c1,-17,28,18,43*,4,-26
Cc1ccc(C)c(C2=CSC3=NCCN23)c1,80*,6,15,18,12,-23
CC(=O)c1sc(NC(=O)COc2ccc(Cl)cc2C)nc1C,59*,36,14,71*,24,-9
O=C(NC(C(=O)c1ccccc1)N1CCCCCC1)c1ccco1 (stereo unspecified),-5,3,0,11,-13,-8
Cc1c(/C(O)=C2/C(=O)C(=O)N(CCN3CCOCC3)C2c2cccs2)cnn1-c1ccccc1 (stereo unspecified),32,10,16,105*,22,8
O=C(/C=C/c1ccc(F)cc1)c1ccc(N2CCOCC2)cc1,-6,-4,6,1,-6,-16
CCc1ccccc1OCCOc1ccc(C)cc1OC,-13,-12,-7,-13,-3,-27
COc1cccc(N2CCN(C3CC(=O)N(c4ccc(C)c(Cl)c4)C3=O)CC2)c1 (stereo unspecified),3,0,8,1,-3,-21
CS(=O)(=O)N1CCN(Cc2ccc([N+](=O)[O-])cc2)CC1,51*,33,5,37,10,-8
NC(=O)c1ccsc1NC(=O)c1nc(-c2ccccc2)n(-c2ccccc2)n1,-37,3,-343,8,44*,-22
O=S(=O)(Nc1ccccc1Cl)c1ccc(F)cc1,-1,-2,-19,11,-5,-14
Cc1cc(NS(=O)(=O)c2ccc(NC(=O)CSc3nnc(-c4ccco4)n3C)cc2)nc(C)n1,-4,-2,5,5,-3,-16
